The values below come from ChEMBL document CHEMBL1134615, “Structure-based design and synthesis of potent matrix metalloproteinase inhibitors derived from a 6H-1,3,4-thiadiazine scaffold” (J Med Chem, 2001).

Bounds are passed on as bounds.

The target in assay [1] is T1, Matrix metalloproteinase-14 (Homo sapiens, UniProt P50281). Put plainly: In vitro inhibitory activity against the catalytic domain of human matrix metalloprotease-14. A digest of the protocol:
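E. coli-expressed human MMP-14 catalytic domain, activated by autocatalysis, at 0.3-5 nM. Assay buffer 50 mM HEPES pH 7.0, 10 mM CaCl2, 0.02% PEG 8000, 2% DMSO, 25 °C. […] Fluorescence ex 330/em 405 nm, triplicate. Ki derived from four-parameter logistic IC50 (Horovitz-Levitski).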

The target in assay [2] is Macrophage metalloelastase (Homo sapiens, UniProt P39900). In words: In Vitro inhibitory activity against the catalytic domain of the matrix metalloprotease-12. A digest of the protocol: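 Human MMP-12 catalytic domain, expressed in E. coli as inclusion bodies, renatured and affinity-purified. FRET assay in 50 mM HEPES/NaOH pH 7.0, 10 mM CaCl2, 0.02% PEG 8000, 2% DMSO, 25 °C. […] Inhibitor at 0.005-15 µM, 30 min preincubation, ex 330/em 405 nm, triplicate. Four-parameter logistic IC50, then Ki by the Horovitz-Levitski method.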

The next assay concerns the target Collagenase 3 (Homo sapiens, UniProt P45452). In words: In Vitro inhibitory activity against the catalytic domain of the matrix metalloprotease-13.
The target of assay [3] is Matrix metalloproteinase-9 (Homo sapiens, UniProt P14780). In words: In vitro inhibition of human matrix metalloprotease-9. In short, it runs like this:
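Full-length PMNL pro-gelatinase from human plasma buffy coat, activated with trypsin for 10 min at 37 °C, then trypsin inactivated with TKI. […] Buffer 50 mM HEPES pH 7.0, 10 mM CaCl2, 0.02% PEG 8000, 2% DMSO, 25 °C. Inhibitor 0.005-15 µM, 30 min preincubation, triplicate. Ki from logistic IC50 by the Horovitz-Levitski method.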

For assay [4], the target named is 72 kDa type IV collagenase (Homo sapiens, UniProt P08253).
Another assay deals with Neutrophil collagenase (Homo sapiens, UniProt P22894). In words: Inhibitory activity against matrix metalloprotease-8.
For another assay, the target named is T2, Interstitial collagenase (Homo sapiens, UniProt P03956).
T2 sequence (P03956 whole entry): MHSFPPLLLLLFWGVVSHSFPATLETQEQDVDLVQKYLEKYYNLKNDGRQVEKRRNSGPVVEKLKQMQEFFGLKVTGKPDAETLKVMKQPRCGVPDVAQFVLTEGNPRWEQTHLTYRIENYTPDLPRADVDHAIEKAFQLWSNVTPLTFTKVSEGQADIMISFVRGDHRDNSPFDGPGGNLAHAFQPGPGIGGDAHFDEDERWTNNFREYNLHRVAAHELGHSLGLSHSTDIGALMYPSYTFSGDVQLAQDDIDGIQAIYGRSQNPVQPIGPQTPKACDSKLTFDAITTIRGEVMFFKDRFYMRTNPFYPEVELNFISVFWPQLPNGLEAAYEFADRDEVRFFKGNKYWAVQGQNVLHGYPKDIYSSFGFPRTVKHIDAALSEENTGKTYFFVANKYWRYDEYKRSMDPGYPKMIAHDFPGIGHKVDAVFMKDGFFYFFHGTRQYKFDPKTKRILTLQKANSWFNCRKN
In words: In vitro inhibitory activity against full-length human matrix metalloprotease-1.

The target in assay [5] is T1, Matrix metalloproteinase-14. In words: In vitro inhibitory activity against the ectodomain of the human matrix metalloprotease-14. A digest of the protocol:
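Ectodomain of human MMP-14 (ΔTM) expressed in Pichia pastoris. […] Buffer 50 mM HEPES pH 7.0, 10 mM CaCl2, 0.02% PEG 8000, 2% DMSO, 25 °C. Inhibitor 0.005-15 µM, 30 min preincubation, ex 330/em 405 nm, triplicate. Ki from logistic-fit IC50 by the Horovitz-Levitski method.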

The target is the same in assay [6]. In words: Inhibition of matrix metalloprotease-14.

Chain of 72 kDa type IV collagenase (P08253 whole entry): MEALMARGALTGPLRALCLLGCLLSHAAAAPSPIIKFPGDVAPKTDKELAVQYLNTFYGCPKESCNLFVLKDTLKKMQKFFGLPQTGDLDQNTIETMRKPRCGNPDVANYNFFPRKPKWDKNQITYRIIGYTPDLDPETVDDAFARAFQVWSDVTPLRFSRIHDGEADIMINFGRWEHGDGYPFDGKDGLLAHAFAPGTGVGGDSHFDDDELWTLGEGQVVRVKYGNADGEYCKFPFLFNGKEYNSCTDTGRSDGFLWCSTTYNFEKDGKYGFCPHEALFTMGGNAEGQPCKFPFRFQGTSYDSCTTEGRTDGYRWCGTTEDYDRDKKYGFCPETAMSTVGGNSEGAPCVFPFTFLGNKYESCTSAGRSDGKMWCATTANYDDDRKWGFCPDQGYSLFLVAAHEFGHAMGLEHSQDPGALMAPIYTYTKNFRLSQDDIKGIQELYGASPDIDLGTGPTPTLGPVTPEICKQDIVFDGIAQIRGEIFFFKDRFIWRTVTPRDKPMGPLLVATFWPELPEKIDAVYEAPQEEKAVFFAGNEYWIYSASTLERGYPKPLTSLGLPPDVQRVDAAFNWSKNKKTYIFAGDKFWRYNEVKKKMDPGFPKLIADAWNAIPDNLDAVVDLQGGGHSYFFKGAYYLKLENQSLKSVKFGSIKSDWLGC
Chain of Matrix metalloproteinase-9 (P14780 whole entry): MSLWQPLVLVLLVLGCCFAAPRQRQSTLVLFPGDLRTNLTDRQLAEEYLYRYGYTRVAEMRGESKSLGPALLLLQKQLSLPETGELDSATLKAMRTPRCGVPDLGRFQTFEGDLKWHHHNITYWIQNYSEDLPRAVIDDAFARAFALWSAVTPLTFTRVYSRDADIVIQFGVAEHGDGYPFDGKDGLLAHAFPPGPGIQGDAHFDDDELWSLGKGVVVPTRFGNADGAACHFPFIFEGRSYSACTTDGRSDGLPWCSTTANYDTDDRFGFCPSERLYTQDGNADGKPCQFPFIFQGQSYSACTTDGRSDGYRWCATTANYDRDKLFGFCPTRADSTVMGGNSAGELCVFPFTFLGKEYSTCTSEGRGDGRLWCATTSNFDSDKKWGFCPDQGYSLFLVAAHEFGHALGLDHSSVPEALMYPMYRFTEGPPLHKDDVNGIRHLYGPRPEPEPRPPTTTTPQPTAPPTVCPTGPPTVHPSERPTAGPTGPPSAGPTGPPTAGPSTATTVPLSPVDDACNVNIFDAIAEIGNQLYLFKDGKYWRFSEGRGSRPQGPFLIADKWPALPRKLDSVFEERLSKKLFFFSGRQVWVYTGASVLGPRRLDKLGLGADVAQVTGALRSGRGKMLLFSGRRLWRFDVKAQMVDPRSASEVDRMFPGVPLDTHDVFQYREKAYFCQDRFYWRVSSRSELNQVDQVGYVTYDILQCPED
Chain of Neutrophil collagenase (P22894 whole entry): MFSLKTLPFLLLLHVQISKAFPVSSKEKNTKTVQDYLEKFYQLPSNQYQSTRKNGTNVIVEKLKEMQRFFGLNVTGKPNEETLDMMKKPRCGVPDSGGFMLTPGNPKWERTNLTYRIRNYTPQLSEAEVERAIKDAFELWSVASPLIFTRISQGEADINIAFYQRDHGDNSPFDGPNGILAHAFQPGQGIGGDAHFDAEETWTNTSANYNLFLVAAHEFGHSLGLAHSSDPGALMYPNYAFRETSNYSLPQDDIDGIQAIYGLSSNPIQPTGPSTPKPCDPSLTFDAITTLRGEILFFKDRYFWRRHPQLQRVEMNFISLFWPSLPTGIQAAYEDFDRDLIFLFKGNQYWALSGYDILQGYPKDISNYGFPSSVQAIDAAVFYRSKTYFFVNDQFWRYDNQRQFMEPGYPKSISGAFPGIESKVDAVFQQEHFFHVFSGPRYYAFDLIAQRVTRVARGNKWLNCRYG
Chain of Macrophage metalloelastase (P39900 whole entry, the tested form may be a part): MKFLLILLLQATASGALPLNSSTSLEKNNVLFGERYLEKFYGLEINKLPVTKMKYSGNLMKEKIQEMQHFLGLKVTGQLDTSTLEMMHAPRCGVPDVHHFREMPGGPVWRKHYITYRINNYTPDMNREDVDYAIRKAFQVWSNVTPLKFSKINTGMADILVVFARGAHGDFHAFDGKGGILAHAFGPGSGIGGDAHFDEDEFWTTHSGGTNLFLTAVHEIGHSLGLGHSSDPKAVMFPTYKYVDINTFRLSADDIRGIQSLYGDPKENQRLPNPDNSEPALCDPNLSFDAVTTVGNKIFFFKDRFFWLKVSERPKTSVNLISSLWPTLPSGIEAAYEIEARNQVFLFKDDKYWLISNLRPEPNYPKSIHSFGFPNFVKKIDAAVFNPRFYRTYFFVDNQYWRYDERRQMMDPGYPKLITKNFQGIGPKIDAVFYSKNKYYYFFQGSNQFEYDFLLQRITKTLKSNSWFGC

`C[C@H](NS(=O)(=O)c1ccccc1)C(=O)NC1=NN=C(C23CC4CC(CC(C4)C2)C3)CS1`: the inhibition constant Ki (usually a dissociation constant, usually derived from enzyme kinetics or from competition with a known ligand) in [1] is 3070 nM; in assay [2], 410 nM; at Collagenase 3, > 15000 nM; in assay [3], > 15000 nM; in assay [4], > 15000 nM; on Neutrophil collagenase, > 15000 nM.
Turning to `Cc1ccc(C2=NN=C(NC(=O)[C@@H](C)NS(=O)(=O)c3ccccc3)SC2)cc1`, the inhibition constant Ki in [1] worked out at 290 nM; in assay [2], 90 nM; on Collagenase 3 it was 320 nM; in assay [3], 210 nM; at Interstitial collagenase, 460 nM; in [4], 440 nM. The inhibition constant Ki came out at 220 nM on Neutrophil collagenase and 150 nM in assay [5].
Turning to `C[C@@H](NS(=O)(=O)c1ccccc1)C(=O)NC1=NN=C(c2ccc(Cl)cc2)CS1`, the Ki in assay [2] is 320 nM; at Collagenase 3, 140 nM; in [3], 80 nM; in [6], 50 nM; at Interstitial collagenase, 210 nM; in assay [4], 500 nM. For the same compound, the inhibitory constant (Ki) on Neutrophil collagenase came out at 150 nM; in [5] it was 210 nM.
With `C[C@H](NS(=O)(=O)c1ccccc1)C(=O)NC1=NN=C(c2ccc(F)cc2)CS1`, the inhibitory constant (Ki) in assay [1] worked out at 440 nM; in [2], 280 nM; at Collagenase 3, 650 nM; in [3] it was 160 nM; at Interstitial collagenase, 440 nM; in [4], 450 nM.
Turning to `CC(C)[C@H](NS(=O)(=O)c1ccccc1)C(=O)NC1=NN=C(c2ccc(Cl)cc2)CS1`, the inhibitory constant (Ki) was 740 nM in assay [1]; 380 nM in assay [2]; > 15000 nM on Collagenase 3; 200 nM in assay [3]; 880 nM in assay [4]; 780 nM on Neutrophil collagenase.
Consider `Cc1ccc(C2=NN=C(NC(=O)[C@H](C)NS(=O)(=O)c3ccccc3)SC2)cc1`, for which the inhibition constant (Ki) in [1] is 380 nM; in assay [2] it was 110 nM; on Collagenase 3, 620 nM; in [3] it was 160 nM; in assay [4], 410 nM; at Neutrophil collagenase, 300 nM.
For `C[C@H](NS(=O)(=O)c1ccccc1)C(=O)NC1=NN=C(c2ccc(C(F)(F)F)cc2)CS1`, the inhibition constant Ki came out at 580 nM in assay [1]; 300 nM in [2]; 570 nM on Collagenase 3; 240 nM in assay [3]; 430 nM on Interstitial collagenase; 260 nM on Neutrophil collagenase. In addition, the Ki in assay [5] stood at 390 nM.
As to `CC(C)(NS(=O)(=O)c1ccccc1)C(=O)NC1=NN=C(c2ccc(Cl)cc2)CS1`, the Ki in assay [1] was determined as 150 nM; in assay [2], 200 nM; on Collagenase 3 it was 180 nM; in assay [3], 90 nM; on Interstitial collagenase it was 300 nM; in assay [4], 80 nM. Besides, the values for the inhibition constant (Ki) (at Neutrophil collagenase; in assay [5]) were 480 nM and 110 nM, respectively.
Take `C[C@H](NS(=O)(=O)c1cccs1)C(=O)NC1=NN=C(c2ccc(Cl)cc2)CS1`: the inhibition constant Ki in assay [1] turned out to be 250 nM; in assay [2], 360 nM; at Collagenase 3, 3810 nM; in [3] it was 800 nM; in [4], 550 nM; on Neutrophil collagenase, 60 nM.
For the compound `C[C@H](NS(=O)(=O)c1ccccc1)C(=O)NC1=NN=C(c2ccc(Br)cc2)CS1`, the Ki in [2] came to 440 nM; on Collagenase 3 it was 370 nM; in assay [3], 160 nM; in assay [6], 340 nM; in [4], 270 nM; on Neutrophil collagenase, 110 nM.
Turning to `C[C@@H](NS(=O)(=O)c1ccccc1)C(=O)NC1=NN=C(c2ccc(Br)cc2)CS1`, the Ki in [2] was determined as 340 nM; at Collagenase 3 it was 130 nM; in assay [3], 40 nM; in assay [6] it was 200 nM; at Interstitial collagenase, 420 nM; in assay [4], 150 nM. The Ki on Neutrophil collagenase amounted to 210 nM; in assay [5], 180 nM.
In the case of `C[C@H](NS(=O)(=O)Cc1ccccc1)C(=O)NC1=NN=C(c2ccc(Cl)cc2)CS1`, the Ki in assay [1] came to 190 nM; in [2], 480 nM; on Collagenase 3, 120 nM; in [3], 40 nM; on Interstitial collagenase, 360 nM; in assay [4], 90 nM. Moreover, the Ki turned out to be 200 nM at Neutrophil collagenase and 180 nM in assay [5].
Take `C[C@H](NS(=O)(=O)c1ccccc1)C(=O)NC1=NN=C(c2ccc(Cl)cc2)CS1`: the inhibition constant (Ki) was determined as 100 nM in assay [1]; 520 nM in assay [2]; 180 nM on Collagenase 3; 60 nM in assay [3]; 650 nM on Interstitial collagenase; 140 nM in assay [4]. For the same compound, the figures for the Ki (at Neutrophil collagenase; in [5]) were 730 nM and 210 nM, respectively.
Turning to `C[C@@H](NS(=O)(=O)c1ccccc1)C(=O)NC1=NN=C(c2ccc(C#N)cc2)CS1`, the inhibitory constant (Ki) was 360 nM in [2]; 210 nM at Collagenase 3; 80 nM in [3]; 240 nM in [6]; 400 nM at Interstitial collagenase; 210 nM in assay [4]. In addition, the Ki on Neutrophil collagenase stood at 230 nM; in [5], 400 nM.
Take `C[C@H](NS(=O)(=O)c1ccccc1)C(=O)NC1=NN=C(c2ccc(Cl)s2)CS1`: the inhibition constant (Ki) was 320 nM in assay [1]; 240 nM in assay [2]; 470 nM at Collagenase 3; 170 nM in [3]; 450 nM at Interstitial collagenase; 1870 nM in assay [4]. Further, the Ki was 180 nM on Neutrophil collagenase and 200 nM in assay [5].
In the case of `C[C@H](NS(=O)(=O)c1ccccc1)C(=O)NC1=NN=C(c2ccc([N+](=O)[O-])cc2)CS1`, the Ki in [1] is 290 nM; in assay [2] it was 280 nM; at Collagenase 3, 260 nM; in assay [3], 130 nM; on Interstitial collagenase, 260 nM; in assay [4], 300 nM. This compound registered an inhibition constant Ki at Neutrophil collagenase of 170 nM.
Regarding `C[C@@H](NS(=O)(=O)c1ccccc1)C(=O)NC1=NN=C(c2ccc(F)cc2)CS1`, the inhibitory constant (Ki) in [1] came to 390 nM; in [2], 350 nM; on Collagenase 3, 300 nM; in [3], 50 nM; on Interstitial collagenase it was 630 nM; in assay [4], 340 nM. The Ki in assay [5] came to 330 nM.
With `COc1ccc(C2=NN=C(NC(=O)[C@H](C)NS(=O)(=O)c3ccccc3)SC2)cc1`, the Ki in assay [1] was determined as 590 nM; in assay [2], 340 nM; at Collagenase 3, 1330 nM; in [3], 320 nM; at Interstitial collagenase it was 580 nM; on Neutrophil collagenase it was 180 nM.
Turning to `C[C@H](NS(=O)(=O)c1ccccc1)C(=O)NC1=NN=C(c2ccc(C#N)cc2)CS1`, the Ki in [2] was found to be 370 nM; at Collagenase 3, 250 nM; in [3], 80 nM; in assay [6], 240 nM; at Interstitial collagenase it was 390 nM; in assay [4], 240 nM. Moreover, the Ki at Neutrophil collagenase worked out at 220 nM; in assay [5] it was 400 nM.
As for `CC(C)[C@@H](NS(=O)(=O)c1ccccc1)C(=O)NC1=NN=C(c2ccc(Cl)cc2)CS1`, the Ki in assay [1] was 590 nM; in assay [2], 350 nM; at Collagenase 3, > 15000 nM; in assay [3], > 15000 nM; on Interstitial collagenase, 550 nM; in assay [4] it was 850 nM. In addition, the Ki on Neutrophil collagenase came out at 4370 nM; in assay [5], 330 nM.
